Test results reported in ChEMBL document CHEMBL1649552 (2009).
≈ marks a conversion by molar mass, not a printed value.

What was measured:
Format in all cases: functional
Streptococcus pneumoniae [1] = assay: Antibacterial activity against Streptococcus pneumoniae assessed as resistant isolates by CLSI M100-S17 method
Procedure, shortened: (§1)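 Clinical isolates were tested by CLSI broth microdilution in frozen, in-house-prepared 96-well panels of the test agent and comparator agents. MICs were read and classed as susceptible, intermediate or resistant using CLSI M100-S17 breakpoints. The value is the share of isolates in each category.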

Streptococcus pneumoniae [2] = assay: Antibacterial activity against Streptococcus pneumoniae by CLSI M100-S17 method
Streptococcus pneumoniae [3] = assay: Antibacterial activity against Streptococcus pneumoniae assessed as intermediate isolates by CLSI M100-S17 method
Procedure, shortened: (§2)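 CLSI broth microdilution on clinical isolates, using frozen in-house-prepared panels of test and comparator agents. MICs were read after 20 to 24 h incubation at 35°C in ambient air. Susceptible/intermediate categories were assigned by CLSI M100-S17 guidelines.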

Streptococcus pneumoniae [4] = assay: Antibacterial activity against Streptococcus pneumoniae assessed as susceptible isolates by CLSI M100-S17 method; procedure, shortened: as §2
[5] = test system: Staphylococcus epidermidis; assay: Antibacterial activity against methicillin-resistant Staphylococcus epidermidis assessed as resistant isolates by CLSI M100-S17 method
Streptococcus agalactiae [6] = assay: Antibacterial activity against Streptococcus agalactiae assessed as resistant isolates by CLSI M100-S17 method; procedure, shortened: as §1
Streptococcus agalactiae [7] = assay: Antibacterial activity against Streptococcus agalactiae assessed as intermediate isolates by CLSI M100-S17 method; procedure, shortened: as §2
Streptococcus agalactiae [8] = assay: Antibacterial activity against Streptococcus agalactiae by CLSI M100-S17 method
[9] = test system: Staphylococcus epidermidis; assay: Antibacterial activity against methicillin-susceptible Staphylococcus epidermidis by CLSI M100-S17 method
Enterococcus faecalis = assay: Antibacterial activity against Enterococcus faecalis by CLSI M100-S17 method
Staphylococcus aureus [10] = assay: Antibacterial activity against methicillin-susceptible Staphylococcus aureus assessed as resistant isolates by CLSI M100-S17 method
Staphylococcus aureus [11] = assay: Antibacterial activity against methicillin-resistant Staphylococcus aureus by CLSI M100-S17 method
Streptococcus agalactiae [12] = assay: Antibacterial activity against Streptococcus agalactiae assessed as susceptible isolates by CLSI M100-S17 method; procedure, shortened: as §2
[13] = test system: Staphylococcus epidermidis; assay: Antibacterial activity against methicillin-resistant Staphylococcus epidermidis assessed as susceptible isolates by CLSI M100-S17 method
Streptococcus pyogenes [14] = assay: Antibacterial activity against Streptococcus pyogenes assessed as intermediate isolates by CLSI M100-S17 method; procedure, shortened: as §2
Enterococcus faecium = assay: Antibacterial activity against Enterococcus faecium by CLSI M100-S17 method
Staphylococcus aureus [15] = assay: Antibacterial activity against methicillin-susceptible Staphylococcus aureus assessed as susceptible isolates by CLSI M100-S17 method
[16] = test system: Staphylococcus epidermidis; assay: Antibacterial activity against methicillin-resistant Staphylococcus epidermidis by CLSI M100-S17 method
Staphylococcus aureus [17] = assay: Antibacterial activity against methicillin-resistant Staphylococcus aureus assessed as susceptible isolates by CLSI M100-S17 method
[18] = test system: Staphylococcus epidermidis; assay: Antibacterial activity against methicillin-susceptible Staphylococcus epidermidis assessed as susceptible isolates by CLSI M100-S17 method
Streptococcus pyogenes [19] = assay: Antibacterial activity against Streptococcus pyogenes assessed as susceptible isolates by CLSI M100-S17 method; procedure, shortened: as §2
[20] = test system: Staphylococcus epidermidis; assay: Antibacterial activity against methicillin-susceptible Staphylococcus epidermidis assessed as intermediate isolates by CLSI M100-S17 method
Staphylococcus aureus [21] = assay: Antibacterial activity against methicillin-susceptible Staphylococcus aureus by CLSI M100-S17 method
Staphylococcus aureus [22] = assay: Antibacterial activity against methicillin-susceptible Staphylococcus aureus assessed as intermediate isolates by CLSI M100-S17 method
Staphylococcus aureus [23] = assay: Antibacterial activity against methicillin-resistant Staphylococcus aureus assessed as intermediate isolates by CLSI M100-S17 method
Staphylococcus aureus [24] = assay: Antibacterial activity against methicillin-resistant Staphylococcus aureus assessed as resistant isolates by CLSI M100-S17 method
[25] = test system: Staphylococcus epidermidis; assay: Antibacterial activity against methicillin-susceptible Staphylococcus epidermidis assessed as resistant isolates by CLSI M100-S17 method
Streptococcus pyogenes [26] = assay: Antibacterial activity against Streptococcus pyogenes assessed as resistant isolates by CLSI M100-S17 method; procedure, shortened: as §1

CO/N=C(\C(=O)N[C@@H]1C(=O)N2C(C(=O)O)=C(CSc3nc(=O)c(O)nn3C)CS[C@H]12)c1csc(N)n1 [CEFTRIAXONE]
Activity (Streptococcus pneumoniae [1]): 0.1% | MIC50 (Streptococcus pneumoniae [2]): ≤ 0.06 µg/mL | MIC90 (Streptococcus pneumoniae [2]): 0.12 µg/mL (≈ 0.216 µM) | Activity (Streptococcus pneumoniae [3]): 0.2% | Activity (Streptococcus pneumoniae [4]): 99.7%

CCC[C@@H]1C[C@@H](C(=O)N[C@@H]([C@H]2O[C@H](SC)[C@H](O)[C@@H](O)[C@H]2O)[C@H](C)Cl)N(C)C1 [CLINDAMYCIN]
Activity [5]: 90% | Activity (Streptococcus agalactiae [6]): 12.5% | Activity (Streptococcus agalactiae [7]): 2.3% | MIC50 (Streptococcus agalactiae [8]): ≤ 0.06 µg/mL | MIC90 (Streptococcus agalactiae [8]): > 8 µg/mL | MIC50 [9]: ≤ 0.12 µg/mL | MIC90 [9]: > 8 µg/mL | MIC50 (Enterococcus faecalis): > 8 µg/mL | MIC90 (Enterococcus faecalis): > 8 µg/mL | Activity (Staphylococcus aureus [10]): 8.6% | MIC50 (Staphylococcus aureus [11]): > 8 µg/mL | MIC90 (Staphylococcus aureus [11]): > 8 µg/mL | Activity (Streptococcus agalactiae [12]): 85.2% | Activity [13]: 10% | Activity (Streptococcus pyogenes [14]): 0% | MIC50 (Enterococcus faecium): > 8 µg/mL | MIC90 (Enterococcus faecium): > 8 µg/mL | Activity (Staphylococcus aureus [15]): 91% | MIC50 [16]: > 8 µg/mL | Activity (Staphylococcus aureus [17]): 37.9% | Activity [18]: 61.1% | Activity (Streptococcus pyogenes [19]): 97.3% | Activity [20]: 0% | MIC50 (Staphylococcus aureus [21]): ≤ 0.12 µg/mL | MIC90 (Staphylococcus aureus [21]): ≤ 0.12 µg/mL | Activity (Staphylococcus aureus [22]): 0.4% | Activity (Staphylococcus aureus [23]): 0.3% | Activity (Staphylococcus aureus [24]): 61.8% | Activity [25]: 38.9% | Activity (Streptococcus pyogenes [26]): 2.7%

C[C@H]1COc2c(N3CCN(C)CC3)c(F)cc3c(=O)c(C(=O)O)cn1c23.C[C@H]1COc2c(N3CCN(C)CC3)c(F)cc3c(=O)c(C(=O)O)cn1c23.O [LEVOFLOXACIN]
Activity (Streptococcus pneumoniae [1]): 0.6% | MIC50 (Streptococcus pneumoniae [2]): 0.5 µg/mL | MIC90 (Streptococcus pneumoniae [2]): 1 µg/mL | Activity (Streptococcus pneumoniae [3]): 0% | Activity (Streptococcus pneumoniae [4]): 99.4%
